From PubChem
SENP1 FRET inh = SENP1 (human) catalytic domain inhibition | Q9P0U3 | recombinant SENP1 catalytic domain, CyPet-SUMO1-YPet FRET cleavage | AID 624204 | inhibition, % at 10 µM | actives 0.21% (n = 360,000);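 active = inhibition at least 30% at 10 µM, raw YFP signal under a set limit, fluorescence ratio 0.5 to 1.5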;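 also: 0% = enzyme with DMSO and 100% = no enzyme wells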
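Material: hSENP1 catalytic domain, recombinant; medium: Tris pH 8 with BME, BSA, NP40 and catalase; compound: single concentration of 10 µM compound, 0.5% DMSO final; technique: FRET read of cyan and yellow fluorescence; timing: 50 min enzyme reaction, room temperature, light-protected; reagent: SFCypet-SUMO1-SFYpet substrate at 25 nM; control set: no-enzyme low, enzyme-DMSO high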
SENP8 block-1 = inhibitors of human SENP8 protease. Q96LD8. recombinant SENP8, Nedd8 substrate fluorescence. inhibition, % at 20 µM. actives 0.64% (n = 360,000). AID 602440; in the data active = inhibition mostly above about 40%, no sharp cut-off; inactive = mostly below about 27%
Target sequence (Q96LD8 whole entry, looked up): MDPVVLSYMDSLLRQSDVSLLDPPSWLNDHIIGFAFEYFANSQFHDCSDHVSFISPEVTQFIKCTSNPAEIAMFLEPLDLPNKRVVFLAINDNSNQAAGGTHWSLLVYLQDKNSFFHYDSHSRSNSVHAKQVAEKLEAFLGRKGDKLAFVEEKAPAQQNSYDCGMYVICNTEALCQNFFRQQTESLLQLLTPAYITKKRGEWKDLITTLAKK
UCH37 inh = blocks the human deubiquitinase UCH37; purified proteasome/UCH37, Ub-AMC cleavage fluorescence; inhibition, % (concentration not given with the values); actives 0.33% (n = 330,000);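 active = mean inhibition over replicate wells above about 20%, limit read from the data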;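 also: 0% = compound-free wells with enzyme and 100% = wells lacking proteasome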
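system = Proteasome-associated human UCH37 deubiquitinase | amount = 0.15 nM proteasome as dispensed | medium = pH 7.4 Tris-HCl (50 mM) with ovalbumin, ATP-MgCl2, DTT | incubation = 30 min preincubation with enzyme, 25 min cleavage at room temperature | detection = AMC fluorescence 355/460 nm | read-out basis = percent inhibition | controls = no-proteasome and no-compound wells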
SENP6 inh = blocks the human protease SENP6 | inhibition, % at 10 µM | Q9GZR1 | Recombinant SENP6 catalytic domain, aminoluciferin luminescence | actives 1.8% (n = 330,000);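 active = inhibition above about 50% at the single tested dose, limit read from the data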;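 also: plate controls were DMSO wells with enzyme for no effect and DMSO wells lacking enzyme for full effect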
Target sequence (Q9GZR1 628-1112 limits assumed): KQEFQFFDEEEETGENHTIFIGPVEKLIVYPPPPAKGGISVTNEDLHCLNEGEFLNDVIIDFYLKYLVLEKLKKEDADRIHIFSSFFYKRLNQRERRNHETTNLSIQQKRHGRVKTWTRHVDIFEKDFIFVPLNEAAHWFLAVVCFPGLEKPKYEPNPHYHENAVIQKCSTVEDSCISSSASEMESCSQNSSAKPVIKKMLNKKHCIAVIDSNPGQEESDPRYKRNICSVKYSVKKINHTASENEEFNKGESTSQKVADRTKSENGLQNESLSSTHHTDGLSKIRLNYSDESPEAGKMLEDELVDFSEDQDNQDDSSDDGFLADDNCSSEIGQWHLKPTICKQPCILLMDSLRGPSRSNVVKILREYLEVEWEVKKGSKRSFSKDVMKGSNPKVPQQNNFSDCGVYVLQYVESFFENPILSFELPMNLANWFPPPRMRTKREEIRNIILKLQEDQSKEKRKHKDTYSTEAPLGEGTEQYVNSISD
SENP7 block = inhibitors of human SENP7 protease; Q9BQF6; inhibition, % at 5 µM; AID 434973; actives 1.5% (n = 330,000); recombinant SENP7, Z-RLRGG-aminoluciferin luminescence, 40 min;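 active = inhibition above about 50% at the single test dose, limit read from the data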;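 also: plate controls were DMSO with enzyme for no effect and no enzyme buffer wells for full effect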
SENP8 block-2 = blocks the human protease SENP8; purified SENP8, Z-RLRGG-aminoluciferin cleavage, luminescence; actives 1.2% (n = 330,000); inhibition, % at 10 µM; Q96LD8; AID 2540; in the data active = inhibition above about 50%
SENP8 inh conf = SENP8 (human) inhibition, single concentration confirmation | shares compounds with SENP8 block-1 | purified SENP8, Nedd8-AMC/pro-Nedd8 cleavage fluorescence, 30 min | inhibition, % at 25 µM | actives 15% (n = 1,400); in the data active = inhibition mostly above about 39%, no sharp cut-off; inactive = mostly below about 34%
The depositor's hits bear a star. Hits are enriched below; roughly 2.6% of the tested compounds scored in any of these assays.

Results for CC(=NNC(=O)CCC(=O)O)c1c(-c2ccccc2)c2cc(Br)ccc2[nH]c1=O ?
UCH37 inh: 5.3

How did COc1cc(C(=O)NN=Cc2cn(Cc3ccccc3)c3ccccc23)ccc1O do in these assays?
UCH37 inh: -41.5

What do the screens show for `[O-]/C(=C(\C(=S)NCc1ccco1)[n+]1ccccc1)c1ccccc1Br`?
SENP1 FRET inh: 1.0; SENP8 block-1: 41.6*; UCH37 inh: 7.2; SENP6 inh: 7.4; SENP7 block: 10.0; SENP8 block-2: 2.3; SENP8 inh conf: 32.6

Results for Cc1ccc(S(=O)(=O)N(CC(=O)Nc2ccc(Cl)c([N+](=O)[O-])c2)C2CCCCC2)cc1 ?
SENP1 FRET inh: -8.0; SENP8 block-1: 45.0*; UCH37 inh: 1.5; SENP6 inh: -0.2; SENP7 block: 10.5; SENP8 block-2: 1.5; SENP8 inh conf: 18.2

Results for Nc1nonc1-n1nnc(C(=O)NN=Cc2cccc(Cl)c2)c1CN1CCCCCC1 ?
UCH37 inh: 0.5

Results for CC1=N/C(=C\c2cc(Br)cc(Br)c2O)C(=O)O1 ?
UCH37 inh: 3.3

How did CSc1cccc(NC(=O)Nc2ccc(Cl)cc2)c1 do in these assays?
SENP1 FRET inh: 3.8; SENP8 block-1: 23.0; UCH37 inh: 2.9; SENP6 inh: -18.5; SENP7 block: -0.3; SENP8 block-2: -1.4

How did O=[N+]([O-])c1ccc(C=NNC(=S)Nc2ccc(F)cc2)cc1 do in these assays?
SENP1 FRET inh: 5.8; SENP8 block-1: 27.9; UCH37 inh: 8.9

What do the screens show for `CCOC(=O)c1ccc(N2CSC3=C(C#N)C(c4ccc(OC)cc4OC)CC(=O)N3C2)cc1` (stereo not drawn)?
SENP1 FRET inh: -0.2; SENP8 block-1: 51.5*; UCH37 inh: 3.9; SENP6 inh: -14.1; SENP7 block: 13.0; SENP8 block-2: -7.0; SENP8 inh conf: 11.8

What do the screens show for `CC(=O)Nc1ccc(S(=O)(=O)N2CCN(C(=O)CCC3CCCC3)CC2)cc1`?
SENP1 FRET inh: 1.7; SENP8 block-1: 45.5*; UCH37 inh: -0.6; SENP6 inh: 2.1; SENP7 block: -7.4; SENP8 block-2: -5.3; SENP8 inh conf: 10.6

What do the screens show for `CCOC(=O)/C(=C\c1ccc([N+](=O)[O-])o1)NC(=O)c1ccccc1`?
SENP1 FRET inh: 0.7; SENP8 block-1: 41.9*; UCH37 inh: 9.5; SENP6 inh: -16.4; SENP7 block: 9.7; SENP8 block-2: -3.7; SENP8 inh conf: 22.1

What do the screens show for `O=[N+]([O-])c1cc(C(F)(F)F)cc([N+](=O)[O-])c1N1CCN(S(=O)(=O)c2ccccc2)CC1`?
SENP1 FRET inh: 3.8; SENP8 block-1: 40.4*; UCH37 inh: 2.2; SENP6 inh: -5.9; SENP7 block: 0.4; SENP8 block-2: -4.2; SENP8 inh conf: 10.4

What do the screens show for `COC(=O)c1cc(S(=O)(=O)N2CCOCC2)c(Cl)cc1N1CCOCC1`?
SENP1 FRET inh: 0.5; SENP8 block-1: 10.7; UCH37 inh: 6.4; SENP6 inh: -2.6; SENP7 block: -0.8; SENP8 block-2: -7.4

Results for O=C(NC(=S)Nc1cccc(NC(=S)NC(=O)c2ccccc2)c1)c1ccccc1 ?
SENP1 FRET inh: -23.9; SENP8 block-1: -3.2; UCH37 inh: 2.0

How did CC1=CC(=C(C#N)c2nc3ccccc3s2)C=C(C)N1Cc1ccco1 do in these assays?
SENP1 FRET inh: -22.5; SENP8 block-1: 58.9*; UCH37 inh: -1.1; SENP6 inh: 38.1; SENP7 block: 2.3; SENP8 block-2: 15.5; SENP8 inh conf: 18.4

What do the screens show for `Cc1[nH][nH]c(=O)c1C(c1ccc(-c2ccccc2C(=O)O)o1)c1c(C)[nH][nH]c1=O`?
SENP1 FRET inh: 1.1; SENP8 block-1: 49.4*; UCH37 inh: 24.0*; SENP8 inh conf: 37.8*

What do the screens show for `CN(C)CCN(C(=O)c1ccc(N2C(=O)CCC2=O)cc1)c1nc2cc3c(cc2s1)OCO3`?
SENP1 FRET inh: 2.4; SENP8 block-1: 58.8*; UCH37 inh: 5.3; SENP6 inh: -5.2; SENP7 block: 6.4; SENP8 block-2: 3.8; SENP8 inh conf: 47.8*

What do the screens show for `COc1ccc(Br)cc1C1CC(=O)N2CN(Cc3ccccc3)CSC2=C1C#N` (stereo not drawn)?
SENP1 FRET inh: -8.8; SENP8 block-1: 67.7*; UCH37 inh: 4.7; SENP6 inh: 15.9; SENP7 block: 19.3; SENP8 block-2: 31.1; SENP8 inh conf: 1.1

Results for COc1ccc(C(=O)NN=Cc2ccc(SC)cc2)cc1 ?
UCH37 inh: -5.6

Results for CCC(C)[C@H](NC(=O)N1CC(=O)Nc2ccccc21)C(=O)N[C@H](Cc1ccccc1)C(=O)O (stereo partly drawn) ?
SENP1 FRET inh: 2.5; SENP8 block-1: 41.1*; UCH37 inh: 3.8; SENP6 inh: -0.4; SENP7 block: -2.7; SENP8 block-2: -9.3; SENP8 inh conf: -3.8

What do the screens show for `CCOc1ccc(N=Nc2c(=O)[nH]n3c(=O)c4c([nH]c23)CCCC4)cc1`?
SENP1 FRET inh: 7.9; SENP8 block-1: 53.5*; UCH37 inh: 24.6*; SENP6 inh: -15.4; SENP7 block: -1.5; SENP8 block-2: -8.4; SENP8 inh conf: 10.4

How did CC(=O)c1cccc(NC(=O)COC(=O)c2ccc3c(c2)OCCO3)c1 do in these assays?
SENP1 FRET inh: 0.4; SENP8 block-1: 41.5*; UCH37 inh: 5.5; SENP6 inh: -1.4; SENP7 block: 4.9; SENP8 block-2: -2.8; SENP8 inh conf: -3.5

How did Cc1occc1C(=O)NN=Cc1cccnc1 do in these assays?
UCH37 inh: 1.1

What do the screens show for `O=C(NCCc1ccccc1)C(=O)NCC(c1ccco1)N1CCOCC1` (stereo not drawn)?
SENP1 FRET inh: 2.0; SENP8 block-1: 42.8*; UCH37 inh: 2.6; SENP6 inh: -18.1; SENP7 block: -9.8; SENP8 block-2: -10.7; SENP8 inh conf: 4.9

Results for Cc1c(NC(=O)c2ccccc2NC(=O)c2ccccc2)cccc1C(=O)O ?
SENP1 FRET inh: 2.0; SENP8 block-1: 9.4; UCH37 inh: 0.9; SENP6 inh: -26.1; SENP7 block: -4.7; SENP8 block-2: -12.5

What do the screens show for `Cc1cc(C)cc(Nc2ccc([N+](=O)[O-])nc2[N+](=O)[O-])c1`?
SENP1 FRET inh: 0.1; SENP8 block-1: 41.0*; UCH37 inh: 6.4; SENP6 inh: 6.9; SENP7 block: 2.3; SENP8 block-2: 1.0; SENP8 inh conf: 15.1
